Laboratory results published in the EternaBench riboswitch data.

Tested on: MS2 coat protein
Assay: apparent Kd, MS2 coat protein; higher = weaker binding; RNA-MaP array; FMN 200 µM where present
How it was run: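 Designs were transcribed by stalled E. coli RNA polymerase on Illumina sequencing-chip clusters. They were titrated with SNAP-549-labelled MS2 coat protein from 0.7 or 1.5 nM, doubling to 3 µM, without and then with constant ligand. Buffer: 100 mM Tris-HCl pH 7.5, 80 mM KCl, 4 mM MgCl2, BSA, DTT, yeast tRNA, Tween-20. Green signal was normalised to red-channel RNA signal and control-cluster median Fmax. Apparent Kd is the median of filtered per-cluster binding-curve fits.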

[1] = designed as: OFF switch for flavin mononucleotide, no ligand
[2] = ligand present: flavin mononucleotide, designed as: OFF switch for flavin mononucleotide
[3] = designed as: ON switch for flavin mononucleotide, no ligand
[4] = ligand present: flavin mononucleotide, designed as: ON switch for flavin mononucleotide

Sequence: GGAUAGGACAGAGGAUAUACCUGCUAGAGAUACUAGCAAAAUUUCCUCACAUGAGGAUCACCCAUGUAGAAGGCUGUCCUAUCG
- apparent Kd [1]: 0.00845 µM
- apparent Kd [2]: 0.109 µM

Sequence: GGAUAGGACAGAGGAUAUACGGGCUAGAGAUACUAGCAAAAUUUCCUCACAUGAGGAUCACCCAUGUAGAAGGCUGUCCUAUCG
- apparent Kd [1]: 0.0701 µM
- apparent Kd [2]: 0.864 µM

Sequence: GGAUAGGACAGAGGAUAUACGUGCAAGAGAUACUAGCAAAAUUUCCUCACAUGAGGAUCACCCAUGUAGAAGGCUGUCCUAUCG
- apparent Kd [1]: 0.0574 µM
- apparent Kd [2]: 0.331 µM

Sequence: GGAUAGGACAGAGGAUAUACGUGCGAGAGAUACUAGCAAAAUUUCCUCACAUGAGGAUCACCCAUGUAGAAGGCUGUCCUAUCG
- apparent Kd [1]: 0.162 µM
- apparent Kd [2]: 0.195 µM

Sequence: GGAUAGGACAGAGGAUAUACGUGCUAGAGACACUAGCAAAAUUUCCUCACAUGAGGAUCACCCAUGUAGAAGGCUGUCCUAUCG
- apparent Kd [1]: 0.0154 µM
- apparent Kd [2]: 0.405 µM

Sequence: GGAUAGGACAGAGGAUAUACGUGCUAGAGAUACAAGCAAAAUUUCCUCACAUGAGGAUCACCCAUGUAGAAGGCUGUCCUAUCG
- apparent Kd [1]: 0.0437 µM
- apparent Kd [2]: 0.432 µM

Sequence: GGAUAGGACAGAGGAUAUACGUGCUAGAGAUACUAGCAAAAUUUCCUCACAUGAGGAUCACCCAUGUAGAAGGCUGUCCUACCG
- apparent Kd [1]: 0.017 µM
- apparent Kd [2]: 0.484 µM

Sequence: GGAUAGGACAGAGGAUAUACGUGCUAGAGAUACUAGCAAAAUUUCCUCACAUGAGGAUCACCCAUGUAGAAGGCUGUCUUAUCG
- apparent Kd [1]: 0.016 µM
- apparent Kd [2]: 0.191 µM

Sequence: GGAUAGGACAGAGGAUAUACGUGCUAGAGUUACUAGCAAAAUUUCCUCACAUGAGGAUCACCCAUGUAGAAGGCUGUCCUAUCG
- apparent Kd [1]: 0.0156 µM
- apparent Kd [2]: 0.47 µM

Sequence: GGAUCACAAAGUGAUCCAAUACGAACAUGAGGAUCACCCAUGUAGGAUAUGCUACUCAAAGAGUAGCAGAAGGACAUGUGCCUU
- apparent Kd [1]: 0.0354 µM
- apparent Kd [2]: 0.296 µM

Sequence: GGAUCAGAUGAGGAUAUUCGUUGUAUAACAACAGGAGAAGGCAUCACAUGAGGAUCACCCAUGUUCUACCUUCC
- apparent Kd [1]: 0.0141 µM
- apparent Kd [2]: 0.0158 µM

Sequence: GGAUCCAUGUAGAAGGCUGUCUUAAAAUAGGACAGAGGAUAUACAUGAGGAUCACCCAUGUACUCCUUUAAAAGGAUCCAAAUA
- apparent Kd [1]: 0.0055 µM
- apparent Kd [2]: 0.00865 µM

Sequence: GGAUCGUAAGGAUAUACAUGAGGAUCACCCAUGUGGAUCUAACGGGUCGCCAAGUCGUGUAGAAGGUGCCGUCU
- apparent Kd [1]: 0.0227 µM
- apparent Kd [2]: 0.0206 µM

Sequence: GGAUCUGAAACAGAUCCAAUACGAACAUGAGGAUCACCCAUGUAGGAUAUGCUACUCAAAGAGUAGCAGAAGGACAUGUGUCUU
- apparent Kd [1]: 0.0243 µM
- apparent Kd [2]: 0.147 µM

Sequence: GGAUGACAAAGUCAUCCUAUUCGAACAUGAGGAUCACCCAUGUAGGAUAUGCUACUCAAAGAGUAGCAGAAGGACAUGUGCUUU
- apparent Kd [1]: 0.0376 µM
- apparent Kd [2]: 0.165 µM

Sequence: GGAUGACAAAGUCAUCCUUAACGAACAUGAGGAUCACCCAUGUAGGAUAUGCAACUCAAAGAGUUGCAGAAGGACAUGUGCCUU
- apparent Kd [1]: 0.0359 µM
- apparent Kd [2]: 0.238 µM

Sequence: GGAUGACAAAGUCAUCCUUAACGAACAUGAGGAUCACCCAUGUAGGAUAUGCUACUGAAACAGUAGCAGAAGGACAUGUGUCUU
- apparent Kd [1]: 0.0297 µM
- apparent Kd [2]: 0.13 µM

Sequence: GGAUGACAUAGUCAUCCUUAACGAACAUGAGGAUCACCCAUGUAGGAUAUGCUACUCAAAGAGUAGCAGAAGGGCAUGUGUCUU
- apparent Kd [1]: 0.0306 µM
- apparent Kd [2]: 0.0688 µM

Sequence: GGAUGUCAAAGACAUCCUAAACGAACAUGAGGAUCACCCAUGUAGGAUAUGCUACUCAAAGAGUAGCAGAAGGACAUGUGCCUU
- apparent Kd [1]: 0.035 µM
- apparent Kd [2]: 0.238 µM

Sequence: GGCAAAUGAGCAGGAUAUACAGUACAUGCCUAAUGGAUUCACGCACAUGAGGAUCACCCAUGUACGUAGAAGGGCUCCGAGGAG
- apparent Kd [1]: 0.0122 µM
- apparent Kd [2]: 0.0144 µM

Sequence: GGCAUAAACGAGGAUAUCGAUACGGAAACGUAUCGAGAAGGUGUAACAUGAGGAUCACCCAUGUUCCUCAAGCC
- apparent Kd [1]: 0.0386 µM
- apparent Kd [2]: 0.0395 µM

Sequence: GGCCCGGGAGGAUAUACAUGAGGAUCACCCAUGUGCUUCGGCUUGAUCAAGUUGAAGUGUAGAAGGCCCGGGCC
- apparent Kd [1]: 0.0142 µM
- apparent Kd [2]: 0.021 µM

Sequence: GGCCGUUUACAUGAGGAUCACCCAUGUCCGGAUUGUUGGCCCAGAAGGCAUUACGAAUUCGGCUAUGAGGAUAUGGGUUACAAG
- apparent Kd [3]: 0.215 µM
- apparent Kd [4]: 0.119 µM

Sequence: GGCGAACAUGAGGAUCACCCAUGUCAGGAUAUCUCUCGCGUUGAAUUGAGGGUGUGUGAGAGAAGGGAUAUGUA
- apparent Kd [1]: 0.0497 µM
- apparent Kd [2]: 0.0499 µM

Sequence: GGCGAAGAGGCUAACAUGAGGAUCACCCAUGUGGACUCAUGGUAGGAUAUGCUGUACAAAGUACAGCAGAAGGGCCGCUGAGCC
- apparent Kd [3]: 0.146 µM
- apparent Kd [4]: 0.663 µM

Sequence: GGCGGCGCGGGCCACCGCAGGGCCAGAAGGACAUGAGGAUCACCCAUGUGGCAGGACAGGGCGGUGUAGGAUAUGGCAGGCUCG
- apparent Kd [1]: 0.0119 µM
- apparent Kd [2]: 0.0433 µM

Sequence: GGCGUGUUAGGAUAUCGCGGCGGCGGCGUUUGUUGUUGUUGUGAGAAGGAACAUGAGGAUCACCCAUGUAUGCC
- apparent Kd [1]: 0.0348 µM
- apparent Kd [2]: 0.055 µM
